From ChEMBL document CHEMBL1152204, “Novel potent and highly selective human A(3) adenosine receptor antagonists belonging to the 4-amido-2-arylpyrazolo[3,4-c]quinoline series: molecular docking analysis and pharmacological studies” (Bioorg Med Chem, 2009)

Assays:
[1] = molecular target: T1, Adenosine receptor A3 (Homo sapiens) (UniProt P0DMS8); assay: (§1) Displacement of [125I]AB-MECA from human adenosine A3 receptor expressed in CHO cells by scintillation counting; assay type: cell-based; set-up: concentration or dose not given beside the values; settings: concentration not given here
T1 sequence (whole entry): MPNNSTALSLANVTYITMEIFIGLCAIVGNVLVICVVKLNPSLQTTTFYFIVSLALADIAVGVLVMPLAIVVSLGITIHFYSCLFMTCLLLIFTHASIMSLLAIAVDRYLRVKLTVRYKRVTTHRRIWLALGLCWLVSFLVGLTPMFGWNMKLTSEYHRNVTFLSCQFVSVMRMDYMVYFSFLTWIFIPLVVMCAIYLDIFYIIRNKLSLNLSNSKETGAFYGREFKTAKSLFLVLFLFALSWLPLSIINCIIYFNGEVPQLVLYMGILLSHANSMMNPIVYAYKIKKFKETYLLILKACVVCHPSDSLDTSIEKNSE
In short: (§2)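 hA3-CHO membranes (50 µg protein) with 0.5 nM [125I]AB-MECA in 50 mM Tris-HCl, 10 mM MgCl2, 1 mM EDTA, pH 7.4; six to eight ligand concentrations; 120 min at 4 °C. Nonspecific binding: 1 µM AB-MECA. GF/B filtration. Ki by Cheng–Prusoff, means of four assays in duplicate.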

[2] = molecular target: T2, Adenosine receptor A1 (Homo sapiens) (UniProt P30542); assay: Displacement of [3H]DPCPX from human adenosine A1 receptor expressed in CHO cells at 1 uM by scintillation counting; assay type: cell-based
T2 sequence (whole entry): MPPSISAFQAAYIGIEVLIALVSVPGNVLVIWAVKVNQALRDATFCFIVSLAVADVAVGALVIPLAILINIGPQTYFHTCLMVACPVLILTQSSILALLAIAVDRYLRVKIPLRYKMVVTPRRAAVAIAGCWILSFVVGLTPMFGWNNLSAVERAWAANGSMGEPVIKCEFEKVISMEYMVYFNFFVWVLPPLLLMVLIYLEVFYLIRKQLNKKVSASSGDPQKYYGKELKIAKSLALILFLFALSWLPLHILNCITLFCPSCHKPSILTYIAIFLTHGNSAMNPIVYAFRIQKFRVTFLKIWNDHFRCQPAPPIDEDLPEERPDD
In short: (§3)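 hA1-CHO membranes (50 µg protein) with 1 nM [³H]DPCPX in 50 mM Tris-HCl pH 7.4, 120 min at 25 °C; nonspecific binding with 10 µM CHA. GF/B filtration. Ki from six to eight concentrations via Cheng–Prusoff (four duplicate assays); or % inhibition at 1 µM.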

[3] = molecular target: T3, Adenosine receptor A2a (Homo sapiens, UniProt P29274); assay: Displacement of [3H]ZM241385 from human adenosine A2A receptor expressed in CHO cells at 1 uM by scintillation counting; assay type: cell-based
In short: (§4)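 hA2A-CHO membranes (50 µg protein) with 1 nM [³H]ZM241385 in 50 mM Tris-HCl, 10 mM MgCl2, pH 7.4; 60 min at 4 °C; nonspecific binding with 1 µM ZM241385. GF/B filtration. Ki from six to eight concentrations via Cheng–Prusoff; or % inhibition at 1 µM.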

[4] = molecular target: T4, Adenosine receptor A2b (Homo sapiens) (UniProt P29275); assay: Antagonist activity at human adenosine A2B receptor expressed in CHO cells assessed as inhibition of NECA-induced cAMP accumulation at 1 uM; assay type: functional, cell-based
T4 sequence (whole entry): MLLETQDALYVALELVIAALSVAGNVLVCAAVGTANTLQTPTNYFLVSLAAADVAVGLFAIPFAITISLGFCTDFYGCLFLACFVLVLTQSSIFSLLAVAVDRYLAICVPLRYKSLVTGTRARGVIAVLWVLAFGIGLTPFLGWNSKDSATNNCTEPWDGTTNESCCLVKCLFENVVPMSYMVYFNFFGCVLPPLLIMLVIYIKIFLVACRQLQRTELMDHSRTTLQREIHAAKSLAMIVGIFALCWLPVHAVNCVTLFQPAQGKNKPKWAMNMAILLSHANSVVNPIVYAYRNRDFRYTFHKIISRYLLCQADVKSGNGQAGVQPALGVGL
In short: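 Whole hA2B-CHO cells (1 × 10⁶/assay) in buffered saline, pH 7.4, with 2 IU/ml adenosine deaminase and Ro 20-1724; preincubated 10 min at 37 °C. Stimulated with 200 nM NECA; compound at 1 µM. Stopped with cold 6% TCA, ether-extracted; cAMP by [³H]cAMP competition protein binding; % inhibition reported.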

[5] = molecular target: T5, Adenosine receptor A3 (Homo sapiens, UniProt P0DMS8); assay: as §1; assay type: cell-based; in short: as §2
T5 sequence (P0DMS8 whole entry): T1 sequence (whole entry)

[6] = molecular target: T6, Adenosine receptor A3 (Rattus norvegicus) (UniProt P28647); assay: Displacement of [125I]AB-MECA from rat adenosine A3 receptor expressed in HEK293 cells at 1 uM by scintillation counting; assay type: cell-based
T6 sequence (whole entry): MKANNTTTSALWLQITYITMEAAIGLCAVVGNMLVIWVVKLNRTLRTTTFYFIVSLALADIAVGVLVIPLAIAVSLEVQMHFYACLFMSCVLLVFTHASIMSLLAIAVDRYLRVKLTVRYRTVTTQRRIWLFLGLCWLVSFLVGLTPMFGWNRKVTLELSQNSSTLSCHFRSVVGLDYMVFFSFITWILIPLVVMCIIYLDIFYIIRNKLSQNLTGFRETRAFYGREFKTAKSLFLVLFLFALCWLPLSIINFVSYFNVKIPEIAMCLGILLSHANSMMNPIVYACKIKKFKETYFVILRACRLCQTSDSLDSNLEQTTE
In short: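 rA3-HEK293 membranes (10 µg protein) with 0.5 nM [125I]AB-MECA in Tris-HCl/MgCl2/EDTA buffer pH 7.4; 120 min at 25 °C; GF/B filtration and scintillation counting; percent inhibition at 1 µM test compound.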

[7] = molecular target: T5, Adenosine receptor A3; assay: Antagonist activity at human adenosine A3 receptor expressed in CHO cells assessed as inhibition of CI-IB-MECA-mediated inhibition of cAMP accumulation by competition protein binding assay; assay type: functional, cell-based
In short: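 hA3-CHO cells (1 × 10⁶/assay) preincubated 10 min at 37 °C in buffered saline pH 7.4 with adenosine deaminase (2 IU/ml) and Ro 20-1724. cAMP inhibited by 100 nM Cl-IB-MECA; antagonist 1 nM–1 µM. TCA stop, ether extraction, cAMP by [³H]cAMP/adrenal binding-protein competition. IC50 as mean of four experiments.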

[8] = molecular target: T7, Adenosine receptor A1 (Homo sapiens, UniProt P30542); assay: Displacement of [3H]DPCPX from human adenosine A1 receptor expressed in CHO cells by scintillation counting; assay type: cell-based; in short: as §3
T7 sequence (P30542 whole entry): T2 sequence (whole entry)

[9] = molecular target: T3, Adenosine receptor A2a; assay: Displacement of [3H]ZM241385 from human adenosine A2A receptor expressed in CHO cells by scintillation counting; assay type: cell-based; in short: as §4

T3 sequence (P29274 whole entry): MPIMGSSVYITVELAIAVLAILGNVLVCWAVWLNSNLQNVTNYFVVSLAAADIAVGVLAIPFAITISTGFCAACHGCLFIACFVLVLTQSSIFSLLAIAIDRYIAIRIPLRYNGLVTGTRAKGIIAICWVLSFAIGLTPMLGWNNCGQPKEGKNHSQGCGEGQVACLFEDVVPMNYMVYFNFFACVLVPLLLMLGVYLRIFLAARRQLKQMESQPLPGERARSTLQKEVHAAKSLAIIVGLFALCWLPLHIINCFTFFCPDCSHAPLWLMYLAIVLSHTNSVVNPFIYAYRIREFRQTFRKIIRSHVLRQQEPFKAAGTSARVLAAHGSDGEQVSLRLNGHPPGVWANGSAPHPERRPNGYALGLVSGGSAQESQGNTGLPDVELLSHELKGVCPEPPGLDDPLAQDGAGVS

inhibition [1] [%]	inhibition [2] [%]	inhibition [3] [%]	inhibition [4] [%]	Ki [5] [nM]	inhibition [6] [%]	IC50 [7] [nM]	Ki [8] [nM]	Ki [9] [nM]	Structure (SMILES)
24	4	3	6						O=C(c1cccc(C(F)(F)F)c1)N(C(=O)c1cccc(C(F)(F)F)c1)c1nc2ccccc2c2cn(-c3ccccc3)nc12
	10	1	3	140					O=C(Nc1nc2ccccc2c2cn(-c3ccc(C(F)(F)F)cc3)nc12)c1ccccc1
	6	6	2	65					O=C(Nc1nc2ccccc2c2cn(-c3ccccc3)nc12)c1cnccn1
	9	2	5	50					O=C(Nc1nc2ccccc2c2cn(-c3ccccc3)nc12)c1ccoc1
	45	1	6	50					O=C(Nc1nc2ccccc2c2cn(-c3ccccc3)nc12)c1cccs1
30	6	7	4						Nc1nc2ccccc2c2cn(-c3cccc(C(F)(F)F)c3)nc12
	0	0							O=C(c1ccccc1)N(C(=O)c1ccccc1)c1nc2ccccc2c2cn(-c3ccccc3)nc12
	4	2	3	24.7	21	145			O=C(Nc1nc2ccccc2c2cn(-c3ccc(Cl)cc3)nc12)c1ccncc1
	8	1	1	5	26	41			O=C(Nc1nc2ccccc2c2cn(-c3ccccc3)nc12)c1ccncc1
	20	1	35	6.3	5	26			Cc1cccc(C(=O)Nc2nc3ccccc3c3cn(-c4ccccc4)nc23)c1
11	1	1	11						Nc1nc2ccccc2c2cn(-c3ccc(C(F)(F)F)cc3)nc12
	6	1	38	11.5	7	54			Cc1ccc(C(=O)Nc2nc3ccccc3c3cn(-c4ccccc4)nc23)cc1
4	2	5	3						O=c1[nH]c2ccccc2c2cn(-c3cccc(C(F)(F)F)c3)nc12
	10	3	4	415					O=C(Nc1nc2ccccc2c2cn(-c3ccccc3)nc12)c1ccc(C(F)(F)F)cc1
	6	10	5	480					O=c1[nH]c2ccccc2c2cn(-c3ccc(C(F)(F)F)cc3)nc12
	9	6	3	210					O=C(Nc1nc2ccccc2c2cn(-c3ccccc3)nc12)c1ccncn1
	13	1	3	52					O=C(Nc1nc2ccccc2c2cn(-c3cccc(C(F)(F)F)c3)nc12)c1ccccc1
		10	5	7.5	30	49	500		Cc1ccc(C(=O)Nc2nc3ccccc3c3cn(-c4ccccc4)nc23)o1
		26							Cc1ccc(-n2cc3c(n2)c(NC(=O)c2ccccc2)nc2ccccc23)cc1
	1	2	2	40					O=C(Nc1nc2ccccc2c2cn(-c3ccccc3)nc12)c1ccsc1
	6	2	1	945					O=C(Nc1nc2ccccc2c2cn(-c3ccccc3)nc12)c1ncccn1
29	17	1	1						O=C(c1ccc(C(F)(F)F)cc1)N(C(=O)c1ccc(C(F)(F)F)cc1)c1nc2ccccc2c2cn(-c3ccccc3)nc12
								2860	Cc1cccc(-n2cc3c(n2)c(NC(=O)c2ccccc2)nc2ccccc23)c1
	3	9	15	15.5	23	107			O=C(Nc1nc2ccccc2c2cn(-c3ccccc3)nc12)c1ccccn1
	17	1	2	11.5	11	83			O=C(Nc1nc2ccccc2c2cn(-c3ccc(Cl)cc3)nc12)c1ccco1
	0	0		2					O=C(Nc1nc2ccccc2c2cn(-c3ccccc3)nc12)c1ccccc1
	34	20	3	3.4	29	21			O=C(Nc1nc2ccccc2c2cn(-c3ccccc3)nc12)c1ccco1
	12	1	2	60					O=C(Nc1nc2ccccc2c2cn(-c3ccccc3)nc12)c1cscn1
	23	1	2	60					O=C(Nc1nc2ccccc2c2cn(-c3ccccc3)nc12)c1cccc(C(F)(F)F)c1
	26	1	1	10.5	27	76			O=C(Nc1nc2ccccc2c2cn(-c3ccccc3)nc12)c1cccnc1
